Tests used:
[1] = test system: MCF7; experiment: Induction of apoptosis in human MCF7 cells assessed as accumulation at subG1 phase at 15 uM after 24 hrs by DNA flow cytometric assay; format: functional
Outline: (§1)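 Exponentially growing MCF-7 cells were given compound or vehicle, with camptothecin as positive control. Cells were fixed in 1% paraformaldehyde in PBS pH 7.4 on ice for 1 h, then in 70% ethanol at −20 °C for 30 min. They were stained with PI/RNase for 30 min at RT in the dark. DNA content was measured by flow cytometry as % of total cells. Mean ± SEM of three independent experiments, duplicate wells.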

[2] = test system: HT-29; experiment: Cytotoxicity against human HT-29 cells after 72 hrs by CV method; format: functional; settings: HT-29, 72 h
Outline: (§2)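 Crystal violet check of the MTT data: eight concentrations between 0.01 and 100, with 72 h exposure. Cells were fixed in 4% formaldehyde for at least 20 min, then stained with 0.1% crystal violet for 30 min. GI₅₀ is the concentration halving growth relative to untreated controls.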

[3] = test system: MCF7; experiment: Induction of apoptosis in human MCF7 cells assessed as accumulation at G2/M phase at 15 uM after 48 hrs by DNA flow cytometric assay; format: functional; outline: as §1
[4] = test system: HT-29; experiment: Cytotoxicity against human HT-29 cells after 72 hrs by MTT assay; format: functional; settings: HT-29, 72 h; for CC50: read-out: LC50 (the source's name)
Outline: (§3)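 Cells seeded per well: Hep-G2 1×10⁴, HT-29 4×10³, K-562 4×10³, MCF-7 1.2×10⁴, MCF-10A 7×10³, PC-3 2×10³. MCF-10A were grown in supplemented MEBM at 37 °C, 5% CO₂. Five concentrations were tested between 0.01 and 100, with 72 h exposure. Formazan was read by A590. GI₅₀ was taken relative to untreated controls, from at least three independent experiments.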

[5] = test system: HepG2; experiment: Cytotoxicity against human HepG2 cells after 72 hrs by MTT assay; format: functional; settings: HepG2, 72 h; outline: as §3
[6] = test system: PC-3; experiment: Cytotoxicity against human PC3 cells after 72 hrs by CV method; format: functional; settings: PC-3, 72 h; outline: as §2
[7] = test system: PC-3; experiment: Cytotoxicity against human PC3 cells after 72 hrs by MTT assay; format: functional; settings: PC-3, 72 h; for CC50: read-out: LC50 (the source's name); outline: as §3
[8] = test system: MCF7; experiment: Induction of apoptosis in human MCF7 cells assessed as apoptotic cells at 15 uM after 48 hrs by TUNEL assay; format: functional
Outline: (§4)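 TUNEL (Apo-Direct) on MCF-7 cells treated with compound or vehicle, with camptothecin as positive control. Cells were fixed in paraformaldehyde and then ethanol, labelled with FITC-dUTP for 1 h at 37 °C, counterstained with PI/RNase, and analysed by flow cytometry. Read-out is % apoptotic cells, mean ± SEM of three independent experiments in duplicate wells.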

[9] = test system: MCF7; experiment: Induction of apoptosis in human MCF7 cells assessed as accumulation at subG1 phase at 15 uM after 48 hrs by DNA flow cytometric assay; format: functional; outline: as §1
[10] = test system: MCF7; experiment: Induction of apoptosis in human MCF7 cells assessed as accumulation at S phase at 15 uM after 48 hrs by DNA flow cytometric assay; format: functional; outline: as §1
[11] = test system: K562; experiment: Cytotoxicity against human K562 cells after 72 hrs by MTT assay; format: functional; settings: K562, 72 h; for CC50: read-out: LC50 (the source's name); outline: as §3
[12] = test system: MCF7; experiment: Induction of apoptosis in human MCF7 cells assessed as accumulation at G0/G1 phase at 15 uM after 24 hrs by DNA flow cytometric assay; format: functional; outline: as §1
[13] = test system: MCF7; experiment: Induction of apoptosis in human MCF7 cells assessed as accumulation at G0/G1 phase at 15 uM after 48 hrs by DNA flow cytometric assay; format: functional; outline: as §1
[14] = test system: MCF7; experiment: Cytotoxicity against human MCF7 cells after 72 hrs by MTT assay; format: functional; settings: MCF7, 72 h; outline: as §3
[15] = test system: MCF7; experiment: Induction of apoptosis in human MCF7 cells assessed as accumulation at G2/M phase at 15 uM after 24 hrs by DNA flow cytometric assay; format: functional; outline: as §1
[16] = test system: MCF7; experiment: Induction of apoptosis in human MCF7 cells assessed as accumulation at S phase at 15 uM after 24 hrs by DNA flow cytometric assay; format: functional; outline: as §1
[17] = Cytotoxicity against human MCF10A cells after 72 hrs by MTT assay; format: cell-based, MCF-10A; outline: as §3
[18] = test system: MCF7; experiment: Induction of apoptosis in human MCF7 cells assessed as apoptotic cells at 15 uM after 24 hrs by TUNEL assay; format: functional; outline: as §4

SMILES | Activity [1] | Activity [3] | GI50 [4] | TGI [4] | CC50 [4] | GI50 [7] | TGI [7] | CC50 [7] | Activity [8] | Activity [9] | Activity [10] | GI50 [11] | TGI [11] | CC50 [11] | Activity [12] | Activity [13] | GI50 [14] | TGI [14] | Activity [15] | Activity [16] | further results
C[Se]/C(=N\C(=O)c1cccs1)NC(=O)c1cccs1 | 9.31% | 22.74% | 0.00034 µM | > 100 µM | > 100 µM | 1.34 µM | 63 µM | > 100 µM | 71.08% | 14.14% | 25.21% | 6.07 µM | > 100 µM | > 100 µM | 45.32% | 35.25% | 0.0034 µM | 5.64 µM | 23.85% | 18.3% | GI50 [2]: 9 µM; GI50 [5]: 0.63 µM; TGI [5]: 1.5 µM; CC50 ([5]; read-out: LC50 (the source's name)): 12.5 µM; GI50 [6]: 0.63 µM; LC50 [14]: > 100 µM; GI50 at 72 h ([17]; MCF10A cells): 9.26 µM; LC50 ([17]; mcf-10a, 72 h): 73.51 µM; TGI ([17]; mcf-10a, 72 h): 41.14 µM; Activity [18]: 29.35%
CC[C@@]1(O)C(=O)OCc2c1cc1n(c2=O)Cc2cc3ccccc3nc2-1 [CAMPTOTHECIN] | 10.92% | 15.15% | 0.05 µM | 31.6 µM | 31.6 µM | 0.06 µM | > 100 µM | > 100 µM | 71.45% | 25.73% | 16.91% | 0.06 µM | 50.1 µM | > 100 µM | 65.62% | 41.61% | 0.01 µM | 0.16 µM | 11.51% | 10.4% | Activity [18]: 21.25%
